In brackets after ≈: the same amount, converted by molar mass.
What was measured:
Type in all cases: functional
[1] = test system: Streptococcus pneumoniae; experiment: Antibacterial activity against Streptococcus pneumoniae W001 harboring wild-type parC and gyrA genes
[2] = test system: Streptococcus pneumoniae; experiment: Antibacterial activity against Streptococcus pneumoniae S003 harboring wild-type parC and gyrA Ser81Phe mutant genes
[3] = test system: Streptococcus pneumoniae; experiment: Antibacterial activity against Streptococcus pneumoniae S004 harboring wild-type parC and gyrA Gly85Asn mutant genes assessed as mutation prevention concentration after 48 hrs
Summary of the method: (§1)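 A 200 μl culture at 10 log10 CFU/ml was spread on Mueller-Hinton II agar with 5% sheep blood containing drug at a range of concentrations, then incubated at 37°C in 5% CO2. MPC was taken as the lowest concentration preventing colony formation after 48 h. Determinations were done in duplicate.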

[4] = test system: Streptococcus pneumoniae; experiment: Antibacterial activity against Streptococcus pneumoniae W002 harboring wild-type parC and gyrA genes assessed as mutation prevention concentration after 48 hrs; summary of the method: as §1
[5] = test system: Streptococcus pneumoniae; experiment: Antibacterial activity against Streptococcus pneumoniae D001 harboring parC Ser79Phe and gyrA Gly85Lys mutant genes assessed as mutation prevention concentration after 48 hrs; summary of the method: as §1
[6] = test system: Streptococcus pneumoniae; experiment: Antibacterial activity against Streptococcus pneumoniae D001 harboring parC Ser79Phe and gyrA Gly85Lys mutant genes
[7] = test system: Streptococcus pneumoniae; experiment: Antibacterial activity against Streptococcus pneumoniae S004 harboring wild-type parC and gyrA Gly85Asn mutant genes
[8] = test system: Streptococcus pneumoniae; experiment: Antibacterial activity against Streptococcus pneumoniae D002 harboring parC Ser79Phe and gyrA Ser81Phe mutant genes
[9] = test system: Streptococcus pneumoniae; experiment: Antibacterial activity against Streptococcus pneumoniae S003 harboring wild-type parC and gyrA Ser81Phe mutant genes assessed as mutation prevention concentration after 48 hrs; summary of the method: as §1
[10] = test system: Streptococcus pneumoniae; experiment: Antibacterial activity against Streptococcus pneumoniae D002 harboring parC Ser79Phe and gyrA Ser81Phe mutant genes assessed as mutation prevention concentration after 48 hrs; summary of the method: as §1
[11] = test system: Streptococcus pneumoniae; experiment: Antibacterial activity against Streptococcus pneumoniae W002 harboring wild-type parC and gyrA genes
[12] = test system: Streptococcus pneumoniae; experiment: Antibacterial activity against Streptococcus pneumoniae W001 harboring wild-type parC and gyrA genes assessed as mutation prevention concentration after 48 hrs; summary of the method: as §1
[13] = test system: Streptococcus pneumoniae; experiment: Antibacterial activity against Streptococcus pneumoniae S002 harboring parC Ser79Phe mutant and wild-type gyrA genes
[14] = test system: Streptococcus pneumoniae; experiment: Antibacterial activity against Streptococcus pneumoniae S002 harboring parC Ser79Phe mutant and wild-type gyrA genes assessed as mutation prevention concentration after 48 hrs; summary of the method: as §1
[15] = test system: Streptococcus pneumoniae; experiment: Antibacterial activity against Streptococcus pneumoniae S001 harboring parC Asp83Asn mutant and wild-type gyrA genes assessed as mutation prevention concentration after 48 hrs; summary of the method: as §1
[16] = test system: Streptococcus pneumoniae; experiment: Antibacterial activity against Streptococcus pneumoniae S001 harboring parC Asp83Asn mutant and wild-type gyrA genes
[17] = test system: Streptococcus pneumoniae; experiment: Antibacterial activity against Streptococcus pneumoniae W002 assessed as resistant isolates with ParC79 mutation in quinolone resistance-determining regions
Summary of the method: (§2)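 Up to eight colonies per plate were grown individually, and genomic DNA was screened for ParC Ser79/Asp83 and GyrA Ser81/Gly85 changes by PCR-melting curve analysis with labelled hybridization probes. Sequences were confirmed by direct sequencing.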

[18] = test system: Streptococcus pneumoniae; experiment: Antibacterial activity against Streptococcus pneumoniae S003 assessed as resistant isolates with ParC83 mutation in quinolone resistance-determining regions; summary of the method: as §2
[19] = test system: Streptococcus pneumoniae; experiment: Antibacterial activity against Streptococcus pneumoniae W002 assessed as resistant isolates with GyrA85 mutation in quinolone resistance-determining regions; summary of the method: as §2
[20] = test system: Streptococcus pneumoniae; experiment: Antibacterial activity against Streptococcus pneumoniae S001 assessed as resistant isolates with GyrA81 mutation in quinolone resistance-determining regions; summary of the method: as §2
[21] = test system: Streptococcus pneumoniae; experiment: Antibacterial activity against Streptococcus pneumoniae S004 assessed as resistant isolates with ParC83 mutation in quinolone resistance-determining regions; summary of the method: as §2
[22] = test system: Streptococcus pneumoniae; experiment: Antibacterial activity against Streptococcus pneumoniae S004
[23] = test system: Streptococcus pneumoniae; experiment: Antibacterial activity against Streptococcus pneumoniae S003 assessed as resistant isolates with ParC79 mutation in quinolone resistance-determining regions; summary of the method: as §2
[24] = test system: Streptococcus pneumoniae; experiment: Antibacterial activity against Streptococcus pneumoniae W001 assessed as resistant isolates with GyrA85 mutation in quinolone resistance-determining regions; summary of the method: as §2
[25] = test system: Streptococcus pneumoniae; experiment: Antibacterial activity against Streptococcus pneumoniae D002 assessed as resistant isolates with ParC83 mutation in quinolone resistance-determining regions; summary of the method: as §2
[26] = test system: Streptococcus pneumoniae; experiment: Antibacterial activity against Streptococcus pneumoniae D001 assessed as resistant isolates with GyrA81 mutation in quinolone resistance-determining regions; summary of the method: as §2
[27] = test system: Streptococcus pneumoniae; experiment: Antibacterial activity against Streptococcus pneumoniae S002 assessed as resistant isolates with ParC83 mutation in quinolone resistance-determining regions; summary of the method: as §2
[28] = test system: Streptococcus pneumoniae; experiment: Antibacterial activity against Streptococcus pneumoniae S002 assessed as resistant isolates with GyrA81 mutation in quinolone resistance-determining regions; summary of the method: as §2
[29] = test system: Streptococcus pneumoniae; experiment: Antibacterial activity against Streptococcus pneumoniae W002
[30] = test system: Streptococcus pneumoniae; experiment: Antibacterial activity against Streptococcus pneumoniae D001
[31] = test system: Streptococcus pneumoniae; experiment: Antibacterial activity against Streptococcus pneumoniae S003
[32] = test system: Streptococcus pneumoniae; experiment: Antibacterial activity against Streptococcus pneumoniae D002
[33] = test system: Streptococcus pneumoniae; experiment: Antibacterial activity against Streptococcus pneumoniae S001 assessed as resistant isolates with GyrA85 mutation in quinolone resistance-determining regions; summary of the method: as §2
[34] = test system: Streptococcus pneumoniae; experiment: Antibacterial activity against Streptococcus pneumoniae D002 assessed as resistant isolates with GyrA85 mutation in quinolone resistance-determining regions; summary of the method: as §2
[35] = test system: Streptococcus pneumoniae; experiment: Antibacterial activity against Streptococcus pneumoniae W001 assessed as resistant isolates with ParC83 mutation in quinolone resistance-determining regions; summary of the method: as §2
[36] = test system: Streptococcus pneumoniae; experiment: Antibacterial activity against Streptococcus pneumoniae W002 assessed as resistant isolates with GyrA81 mutation in quinolone resistance-determining regions; summary of the method: as §2
[37] = test system: Streptococcus pneumoniae; experiment: Antibacterial activity against Streptococcus pneumoniae S002 assessed as resistant isolates with GyrA85 mutation in quinolone resistance-determining regions; summary of the method: as §2
[38] = test system: Streptococcus pneumoniae; experiment: Antibacterial activity against Streptococcus pneumoniae W001 assessed as resistant isolates with ParC79 mutation in quinolone resistance-determining regions; summary of the method: as §2
[39] = test system: Streptococcus pneumoniae; experiment: Antibacterial activity against Streptococcus pneumoniae S001
[40] = test system: Streptococcus pneumoniae; experiment: Antibacterial activity against Streptococcus pneumoniae S003 assessed as resistant isolates with GyrA85 mutation in quinolone resistance-determining regions; summary of the method: as §2
[41] = test system: Streptococcus pneumoniae; experiment: Antibacterial activity against Streptococcus pneumoniae W002 assessed as resistant isolates with ParC83 mutation in quinolone resistance-determining regions; summary of the method: as §2
[42] = test system: Streptococcus pneumoniae; experiment: Antibacterial activity against Streptococcus pneumoniae S004 assessed as resistant isolates with ParC79 mutation in quinolone resistance-determining regions; summary of the method: as §2
[43] = test system: Streptococcus pneumoniae; experiment: Antibacterial activity against Streptococcus pneumoniae W001 assessed as resistant isolates with GyrA81 mutation in quinolone resistance-determining regions; summary of the method: as §2
[44] = test system: Streptococcus pneumoniae; experiment: Antibacterial activity against Streptococcus pneumoniae S002
[45] = test system: Streptococcus pneumoniae; experiment: Antibacterial activity against Streptococcus pneumoniae S004 assessed as resistant isolates with GyrA85 mutation in quinolone resistance-determining regions; summary of the method: as §2
[46] = test system: Streptococcus pneumoniae; experiment: Antibacterial activity against Streptococcus pneumoniae W001
[47] = test system: Streptococcus pneumoniae; experiment: Antibacterial activity against Streptococcus pneumoniae S001 assessed as resistant isolates with ParC79 mutation in quinolone resistance-determining regions; summary of the method: as §2

COc1c(N2C[C@@H]3CCCN[C@@H]3C2)c(F)cc2c(=O)c(C(=O)O)cn(C3CC3)c12 [MOXIFLOXACIN]
MIC [1]: 0.06 µg/mL (≈ 0.149 µM) | MIC [2]: 0.06 µg/mL (≈ 0.149 µM) | Activity [3]: 4 µg/mL | Activity [4]: 0.5 µg/mL | Activity [5]: 16 µg/mL | MIC [6]: 4 µg/mL (≈ 9.96 µM) | MIC [7]: 0.12 µg/mL (≈ 0.299 µM) | MIC [8]: 4 µg/mL (≈ 9.96 µM) | Activity [9]: 4 µg/mL | Activity [10]: 16 µg/mL | MIC [11]: 0.06 µg/mL (≈ 0.149 µM) | Activity [12]: 0.5 µg/mL

COc1c(N2CCNC(C)C2)c(F)cc2c(=O)c(C(=O)O)cn(C3CC3)c12 (centres undefined) [GATIFLOXACIN]
MIC [1]: 0.12 µg/mL (≈ 0.32 µM) | MIC [2]: 0.12 µg/mL (≈ 0.32 µM) | Activity [3]: 8 µg/mL | Activity [4]: 0.5 µg/mL | MIC [13]: 0.12 µg/mL (≈ 0.32 µM) | Activity [14]: 4 µg/mL | Activity [15]: 4 µg/mL | Activity [5]: 16 µg/mL | MIC [6]: 4 µg/mL (≈ 10.7 µM) | MIC [7]: 0.25 µg/mL (≈ 0.666 µM) | MIC [16]: 0.25 µg/mL (≈ 0.666 µM) | MIC [8]: 8 µg/mL (≈ 21.3 µM) | Activity [9]: 8 µg/mL | Activity [10]: 16 µg/mL | MIC [11]: 0.12 µg/mL (≈ 0.32 µM) | Activity [12]: 0.5 µg/mL

C[C@H]1COc2c(N3CCN(C)CC3)c(F)cc3c(=O)c(C(=O)O)cn1c23.C[C@H]1COc2c(N3CCN(C)CC3)c(F)cc3c(=O)c(C(=O)O)cn1c23.O [LEVOFLOXACIN]
Activity [3]: 32 µg/mL | Activity [4]: 2 µg/mL | Activity [14]: 16 µg/mL | Activity [15]: 16 µg/mL | Activity [5]: 128 µg/mL | Activity [9]: 32 µg/mL | Activity [10]: 128 µg/mL | Activity [12]: 2 µg/mL

C[C@H]1NCc2cc(-c3ccc4c(=O)c(C(=O)O)cn(C5CC5)c4c3OC(F)F)ccc21 [GARENOXACIN]
MIC [1]: 0.015 µg/mL (≈ 0.0352 µM) | Activity [17]: 0% | MIC [2]: 0.06 µg/mL (≈ 0.141 µM) | Activity [3]: 2 µg/mL | Activity [4]: 0.12 µg/mL | MIC [13]: 0.06 µg/mL (≈ 0.141 µM) | Activity [18]: 0% | Activity [19]: 0% | Activity [14]: 1 µg/mL | Activity [20]: 77% | Activity [15]: 1 µg/mL | Activity [5]: 4 µg/mL | MIC [6]: 0.25 µg/mL (≈ 0.586 µM) | Activity [21]: 0% | MIC [22]: 0.06 µg/mL (≈ 0.141 µM) | Activity [23]: 65% | Activity [24]: 12% | Activity [25]: 21% | MIC [7]: 0.06 µg/mL (≈ 0.141 µM) | Activity [26]: 70% | MIC [16]: 0.03 µg/mL (≈ 0.0704 µM) | Activity [27]: 0% | Activity [28]: 48% | MIC [29]: 0.015 µg/mL (≈ 0.0352 µM) | MIC [30]: 0.25 µg/mL (≈ 0.586 µM) | MIC [31]: 0.06 µg/mL (≈ 0.141 µM) | MIC [32]: 0.5 µg/mL (≈ 1.17 µM) | Activity [33]: 0% | Activity [34]: 50% | Activity [35]: 0% | Activity [36]: 67% | MIC [8]: 0.5 µg/mL (≈ 1.17 µM) | Activity [9]: 2 µg/mL | Activity [37]: 9% | Activity [10]: 4 µg/mL | Activity [38]: 0% | MIC [11]: 0.015 µg/mL (≈ 0.0352 µM) | MIC [39]: 0.03 µg/mL (≈ 0.0704 µM) | Activity [40]: 0% | Activity [12]: 0.12 µg/mL | Activity [41]: 0% | Activity [42]: 56% | Activity [43]: 50% | MIC [44]: 0.06 µg/mL (≈ 0.141 µM) | Activity [45]: 0% | MIC [46]: 0.015 µg/mL (≈ 0.0352 µM) | Activity [47]: 0%

O=C(O)c1cn(C2CC2)c2cc(N3CCNCC3)c(F)cc2c1=O [CIPROFLOXACIN]
Activity [3]: 64 µg/mL | Activity [4]: 8 µg/mL | Activity [14]: 128 µg/mL | Activity [15]: 128 µg/mL | Activity [5]: 256 µg/mL | MIC [6]: 32 µg/mL (≈ 96.6 µM) | MIC [8]: 8 µg/mL (≈ 24.1 µM) | Activity [9]: 64 µg/mL | Activity [10]: 256 µg/mL | MIC [11]: 0.25 µg/mL (≈ 0.754 µM) | Activity [12]: 8 µg/mL

— ChEMBL document CHEMBL1649531, “In vitro activity of garenoxacin against Streptococcus pneumoniae mutants with characterized resistance mechanisms” (2009)
